Bioassay records deposited in PubChem by several laboratories.
NR2E3 ag-1: NR2E3 agonists in two-hybrid cells, primary screen, cell-based, luminescence, CHO-S, Gal4-NCOR/VP16-NR2E3; luciferase; 360,000 tested, 0.35% active; Photoreceptor-specific nuclear receptor (Homo sapiens), Q9Y5X4; inhibition of corepressor binding, % at 3.98 µM;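 active = inhibition above the mean of all tested compounds plus 3 SD, cut at about 70% in these data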;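 note: 0% = DMSO with NR2E3 transfected cells and 100% = cells lacking NR2E3 construct; higher means lower luciferase signal from less NR2E3 corepressor binding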
NR1D1 modulator: modulators of Rev-erb alpha DNA binding, primary screen, biochemical, FITC-DNA, fluorescence polarization, uHTS; Rev-erbα–FITC-DNA binding, 90 min; Nuclear receptor subfamily 1 group D member 1 (Homo sapiens), P20393; AID 1259318, 2017; activity, % at 10 µM; 370,000 tested, 0.79% active;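 active = activity above about 14%, limit read from the data; passing the limit was not always enough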;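 note: 0% = DMSO wells with 35 nM protein and 100% = DMSO wells with 750 nM protein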
NR2E3 ag-2: inhibitors of NR2E3-RetCOR corepressor binding, primary screen, NR2E3 agonist project, biochemical, TR-FRET, GST-NR2E3, biotin-RetCOR. Photoreceptor-specific nuclear receptor (Homo sapiens), Q9Y5X4. 1536-well. inhibition of corepressor binding, % at 4.78 µM. 320,000 tested, 0.12% active;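 active = percent inhibition above the cutoff of mean plus 3 SD of all tested compounds, set per screening campaign, cut at about 20% in these data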;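 note: 0% = DMSO wells and 100% = biotin wells as full block of FRET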
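Material: NR2E3–RetCOR corepressor complex / Amount: 1.35 nM GST-NR2E3 / Medium: Tris pH 7.5 / Compound: single nominal compound dose of 4.8 µM / Incubation: 5 h at 4 °C / Technique: TR-FRET, Eu(K)-anti-GST donor, streptavidin-D2 acceptor, ex 340, em 617/671 nm / Read-out basis: percent loss of FRET ratio relative to control wells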
MC4R ag barr: MC4R agonists recruiting beta-arrestin, primary screen, cell-based, luminescence, agonist arm of biased-ligand search | Melanocortin receptor 4 (Homo sapiens), P32245 | U2OS MC4R beta-arrestin complementation; percent of melanotan II response, DMSO zero | activation, % at 8.9 µM | 360,000 tested, 0.98% active | AID 540308, 2011;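 active = activation above a per-plate cutoff, the mean activation of sample wells on that plate plus 3 SD, cut at about 8% in these data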
Target sequence (P32245 whole entry, looked up): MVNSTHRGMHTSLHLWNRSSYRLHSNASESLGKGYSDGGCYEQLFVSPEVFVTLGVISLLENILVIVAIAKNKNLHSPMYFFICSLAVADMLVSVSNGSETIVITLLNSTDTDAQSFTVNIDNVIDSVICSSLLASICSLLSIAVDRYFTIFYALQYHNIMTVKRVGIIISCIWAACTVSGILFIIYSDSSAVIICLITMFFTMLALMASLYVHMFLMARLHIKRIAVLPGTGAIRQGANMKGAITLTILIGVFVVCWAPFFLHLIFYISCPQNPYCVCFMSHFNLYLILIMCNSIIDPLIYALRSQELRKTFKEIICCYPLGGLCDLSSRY
MC4R antag cAMP: MC4R antagonists of cAMP signaling, primary screen, cell-based, TR-FRET, antagonist arm of biased-ligand search; 360,000 tested, 0.48% active; inhibition, % at 6.5 µM; Melanocortin receptor 4 (Homo sapiens), P32245; MC4R-expressing cells, MTII-stimulated cAMP, LANCE TR-FRET; AID 540295, 2011;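 active = inhibition above its plate's cutoff, the mean of tested wells on that plate plus 3 SD, cut at about 29% in these data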;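 note: 0% = Melanotan II alone and 100% = Melanotan II plus saturating MCL0020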
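System – human MC4R-expressing U2OS cells · Also added – Melanotan II · Dosing – one concentration, 6.5 µM nominal · Timing – 30-min compound, 1-h challenge, 1-h detection, room temperature · Measured by – Eu-cAMP/anti-cAMP TR-FRET, emission 671 nm · Replicates – singlicate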
PG9 binder: binders of HIV-1 gp120 antibody PG9, primary screen, biochemical, TR-FRET; TR-FRET gp120-PG9 antibody binding; inhibition, % at 6.7 µM; 360,000 tested, 0.43% active; AID 624416, 2012; in the data active = inhibition above about 8.5%
NR2E3 ag conf: NR2E3 agonist confirmation in cells, cell-based, luminescence, CHO-S two-hybrid; shares compounds with NR2E3 ag-1; 2,300 tested, 51% active; inhibition, % at 3.98 µM; CHO-S mammalian two-hybrid NR2E3-NCOR, luciferase luminescence; AID 624378, 2012;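 active = average inhibition above a cutoff equal to the mean inhibition of all tested compounds plus one SD, cut at about 70% in these data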;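 note: 0% = DMSO in NR2E3 cells and 100% = DMSO in cells lacking NR2E3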
GAL4-VP16 luc: GAL4-VP16 reporter modulators, confirmation, counter-screen for NR2E3 agonist project, cell-based, luminescence, CHO-S, high throughput; shares compounds with NR2E3 ag-1; CHO-S GAL4-VP16 luciferase reporter; inhibition, % at 3.98 µM; 2,300 tested, 29% active;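 active = mean inhibition above a cutoff equal to the average over all tested compounds plus one standard deviation, cut at about 70% in these data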;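 note: luciferase from a UAS reporter driven by GAL4-VP16 transactivation; 0% = DMSO with VP16-transfected cells and 100% = DMSO with cells lacking VP16; higher means less reporter light so more repression of VP16 activity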
The depositor's hits bear a star; nt = not tested or not shown. The list is not random: actives were taken first. Their share in the collection is about 2.7%.

SMILES | NR2E3 ag-1 | NR1D1 modulator | NR2E3 ag-2 | MC4R ag barr | MC4R antag cAMP | PG9 binder | NR2E3 ag conf | GAL4-VP16 luc
C/C(=N\NC(=O)c1ccc([N+](=O)[O-])cc1)c1cc2ccccc2oc1=O | -33 | 3 | -1 | -2 | -2 | -2 | nt | nt
O=C(N/C(=C/c1ccc(Br)cc1)c1nc2ccccc2[nH]1)c1ccco1 | -27 | 3 | 0 | 0 | -1 | -4 | nt | nt
Cc1nc(SCC(=O)NCc2ccco2)c2oc3ccccc3c2n1 | 14 | -5 | 0 | 0 | -3 | -1 | nt | nt
O=[N+]([O-])c1cc(S(=O)(=O)Nc2cccc(C(F)(F)F)c2)ccc1-n1nnc2ccccc21 | 96* | 11 | 8 | 1 | -1 | -1 | 98* | 87*
COc1ccc(C(=O)Nc2nc3ccccc3s2)c(OC)c1 | 97* | 14 | 1 | 0 | -3 | -1 | 89* | 86*
Cn1c(=O)c2[nH]c(CCCCCCCCc3nc4ccccc4[nH]3)nc2n(C)c1=O | 68 | 6 | nt | -1 | 1 | 0 | 79* | 61
Cc1cc(=O)[nH]c(SCc2cccc3ccccc23)n1 | 71* | 2 | -2 | -3 | 1 | -2 | 80* | 57
O=[N+]([O-])c1ccc2c(c1)ncn2-c1ccccc1 | -4 | 7 | -1 | -2 | 6 | -1 | nt | nt
Cc1cc(-n2cnnn2)cc(C)c1S(=O)(=O)NCCOc1ccccc1 | -7 | 0 | -1 | -1 | -2 | -1 | nt | nt
CCCOc1ccc(CSc2nc3ccccc3[nH]2)cc1 | 74* | 3 | 5 | 1 | 0 | -1 | 74* | 44
Cc1ccc(C(=O)NC(NCc2ccccc2)C(Cl)(Cl)Cl)cc1 (centres undefined) | -24 | -1 | 5 | -3 | 5 | -2 | nt | nt
CC(C)(O)CN(C(=O)C(c1ccccc1)c1ccccc1)C1CCCCC1 | 28 | -1 | nt | 1 | 4 | 0 | nt | nt
COc1ccc(/C=C2\SC(=O)N(CCCC(=O)Nc3cc(Cl)ccc3C(=O)O)C2=O)cc1 | 88* | 1 | nt | -2 | 0 | 1 | 80* | 87*
COc1cccc(OC)c1C(=O)N=c1sc2cc(S(C)(=O)=O)ccc2n1C | -16 | 1 | 0 | -1 | 0 | 1 | nt | nt
CC(C)c1ccc(NC2CCCN(C(=O)c3cnc4ccccn4c3=O)C2)cc1 (centres undefined) | -20 | -5 | 2 | -3 | -6 | -3 | nt | nt
COc1ccc(C(=O)N/N=C/c2ccc3cccc(OCc4ccccc4)c3n2)cc1 | -22 | -2 | 5 | -1 | 8 | 4 | nt | nt
CCOC(=O)Nc1nc(-c2ccc(F)cc2F)cs1 | -79 | -4 | 5 | -1 | -6 | -2 | nt | nt
O=C(NCc1ccccc1)C(c1ccccc1)n1c(-c2ccncc2)nc2ccccc21 (centres undefined) | nt | 0 | nt | nt | nt | 1 | nt | nt
CN(C)N=Nc1ccc(-c2cn(Cc3ccccc3)cn2)cc1 | -181 | 5 | 5 | -3 | -3 | -1 | nt | nt
O=[N+]([O-])c1ccc(Oc2c(F)c(F)nc(N3CCCC3)c2F)cc1 | -8 | 5 | -3 | -1 | 1 | -1 | nt | nt
